We go through five compounds from PMC2635340 (Neuropharmacology, 2008).

Each structure is given as a SMILES string. Where a name gives a salt, the structure may show the parent alone.

The target in one experiment is 5-HT2AR (Homo sapiens, UniProt P28223). The experiment in a line: ERK1/2 activation. It is filed as cell-based.
Experiment [1] addresses 5-HT1A and 5-HT2A receptors (Homo sapiens, UniProt P28223). It is filed as cell-based. The settings on record: 50 nM, 2 hours exposure before TCB-2 alone or TCB-2 and Xaliproden HCl.
A further experiment concerns the target T1, 5-HT1AR (Homo sapiens, UniProt P08908).
T1 sequence (P08908 1-422): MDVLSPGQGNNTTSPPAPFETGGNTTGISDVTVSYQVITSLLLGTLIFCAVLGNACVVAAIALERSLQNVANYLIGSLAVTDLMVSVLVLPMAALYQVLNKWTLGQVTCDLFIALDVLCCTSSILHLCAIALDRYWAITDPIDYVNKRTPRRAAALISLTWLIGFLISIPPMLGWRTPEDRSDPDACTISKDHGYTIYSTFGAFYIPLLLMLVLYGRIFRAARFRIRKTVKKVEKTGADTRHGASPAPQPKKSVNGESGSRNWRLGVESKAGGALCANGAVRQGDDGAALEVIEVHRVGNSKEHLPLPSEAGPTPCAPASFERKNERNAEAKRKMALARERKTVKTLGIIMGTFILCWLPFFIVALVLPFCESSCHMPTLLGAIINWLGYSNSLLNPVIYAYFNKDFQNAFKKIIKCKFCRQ
The experiment in a line: ERK1/2 activation. It is filed as cell-based. The essentials: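 HEK293 cells stably expressing human 5-HT1AR (clonal, selected with G418 or hygromycin) were kept in 100 μg/ml selection antibiotic and then serum-starved in serum-free DMEM for at least 24 h. Agonist (10−10–10−4 M) was applied for 5 min; selected concentrations ran 5 min–1 h. Lysates (equal protein) were resolved by 10% SDS-PAGE. Parallel blots were probed for phospho-ERK1/2 and total ERK1/2, read by ECL densitometry with background subtracted. Serum was the positive control.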

The next experiment deals with T2, human 5-HT1A receptors (Homo sapiens, UniProt P08908).
T2 sequence (P08908 1-422): T1 sequence (P08908 1-422)
Put plainly: Saturation isotherm radioligand binding, 5-HT1A receptor. The settings on record: membranes, geometric mean ± SD, n = 3. In a few lines:
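HEK293 membranes (5-HT1AR alone or with 5-HT2AR) were prepared by EDTA detachment, hypotonic lysis (5 mM Tris/MgCl2, pH 7.4) and 35,000g spins. They were incubated with [3H]MPPF in 50 mM Tris, pH 7.4, at 25 °C for 1.5 h, with excess NAN-190 defining nonspecific binding. Bound ligand was collected on PEI-treated GF/C filters and counted. Triplicate points; Kd and Bmax came from saturation isotherms, three experiments.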

A further experiment deals with human 5-HT2A receptors (Homo sapiens, UniProt P28223). Put plainly: Saturation isotherm radioligand binding, 5-HT2A receptor. The settings on record: membranes, geometric mean ± SD, n = 3. In a few lines:
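HEK293 membranes (5-HT2AR alone or with 5-HT1AR) were prepared by EDTA detachment, hypotonic lysis and 35,000g centrifugation. Saturation binding used [3H]MSP (0.3–10 nM) in 50 mM Tris, pH 7.4, for 1.5 h at 25 °C, with excess mianserin defining nonspecific binding. Samples were filtered on PEI-treated GF/C filters and counted by scintillation, with protein measured by BCA. Triplicate points; Kd and Bmax were fitted from isotherms, geometric mean of three experiments.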

Where [2] appears, read: HEK293 cell line 5-HT1A+2AR co-expressing.

human 5-HT2A receptors, sequence (P28223 whole entry): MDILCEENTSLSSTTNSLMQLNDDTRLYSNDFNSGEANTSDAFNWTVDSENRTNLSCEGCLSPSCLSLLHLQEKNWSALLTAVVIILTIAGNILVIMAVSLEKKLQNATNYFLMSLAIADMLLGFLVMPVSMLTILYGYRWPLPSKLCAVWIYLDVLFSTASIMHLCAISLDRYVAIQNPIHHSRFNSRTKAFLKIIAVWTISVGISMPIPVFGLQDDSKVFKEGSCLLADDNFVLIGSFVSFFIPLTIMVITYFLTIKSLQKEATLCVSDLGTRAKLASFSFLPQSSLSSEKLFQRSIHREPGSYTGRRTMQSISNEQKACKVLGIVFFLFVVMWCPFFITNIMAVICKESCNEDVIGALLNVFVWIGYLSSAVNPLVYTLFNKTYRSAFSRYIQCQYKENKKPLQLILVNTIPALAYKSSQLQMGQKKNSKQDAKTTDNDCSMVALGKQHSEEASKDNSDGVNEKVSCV
5-HT2AR, sequence (P28223 whole entry): as above
5-HT1A and 5-HT2A receptors, sequence (P28223 whole entry): as above

Turning to `O=C(c1ccc(F)cc1)C1CCN(CCn2c(=O)[nH]c3ccccc3c2=O)CC1` [Ketanserin], on 5-HT2AR (50 nM Ketanserin present, 5-HT2AR clone), the “Fraction of initial ERK activation observed” value is given as “about half”. In experiment [1], the “Effect on agonist-induced ERK response” value is reported as “switched it from sustained to transient”.

For the compound `FC(F)(F)c1cccc(C2=CCN(CCc3ccc4ccccc4c3)CC2)c1` [Xaliproden HCl, Xaliproden hydrochloride], the “Time-course pattern of ERK1/2 activation” value at 5-HT1AR (5-HT1AR agonist, HEK293 cells) is reported as “transient activation”. Besides, the “Minimal concentration required to obtain observed ERK activation” value on 5-HT1AR (5-HT1AR cells, dose-response, 5 min) came out at 100 nM.

The Kd is the equilibrium constant for the complex coming apart. Regarding `COc1ccccc1N1CCN(CCN(C(=O)c2ccc(F)cc2)c2ccccn2)CC1` [[3H] MPPF, 4-(2′-Methoxy)-phenyl-1-[2′-(N-2″-pyridinyl)-p-fluorobenzamido]ethyl-piperazine], on human 5-HT1A receptors (setting [2]), the Bmax was 8.37 ± 4.14 pmol/mg and the Kd was found to be 0.167 ± 0.013 nM. On human 5-HT1A receptors (HEK293 cell line 5-HT1AR only), this compound showed a Bmax of 3.07 ± 1.67 pmol/mg and a Kd of 0.267 ± 0.036 nM.

For the compound `CN1CN(c2ccccc2)C2(CCN(CCCC(=O)c3ccc(F)cc3)CC2)C1=O` [[3H] MSP, [^3H]methylspiperone], the Bmax at human 5-HT2A receptors (setting [2]) was determined as 7.00 ± 1.05 pmol/mg; on human 5-HT2A receptors (HEK293 cell line 5-HT2AR only), 4.17 ± 2.28 pmol/mg. The dissociation constant Kd at human 5-HT2A receptors (setting [2]) stood at 0.725 ± 0.199 nM; at human 5-HT2A receptors (HEK293 cell line 5-HT2AR only), 0.246 ± 0.042 nM.

With `CC(N)Cc1c[nH]c2ccc(O)cc12` (stereo not drawn) [α-methyl-5-HT], at 5-HT2AR (10μM, HEK293-h5-HT2A), the “Time-course pattern of ERK activation” value is “sustained ERK activation”.
